From ChEMBL document CHEMBL1146358, “ANN-QSAR model for selection of anticancer leads from structurally heterogeneous series of compounds” (Eur J Med Chem, 2007)
Converted amounts (≈) assume the structure as drawn.

Assays:
Assay type in all cases: functional, cell-based
[1] = Growth inhibition of human Molt4/C8 cells; conditions: MOLT-4
Procedure, shortened: (§1)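 Cells grown with test compound for 72 h at 37 C in humidified CO2-controlled atmosphere; cells counted by Coulter counter at end of incubation; IC50 = concentration reducing number of living cells by 50%.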

[2] = Growth inhibition of human CEM/0 cells; conditions: CCRF-CEM; procedure, shortened: as §1
[3] = Growth inhibition of mouse L1210/0 cells
Procedure, shortened: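 Cells grown with test compound for 48 h at 37 C in humidified CO2-controlled atmosphere; cells counted by Coulter counter at end of incubation; IC50 = concentration reducing number of living cells by 50%.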

Row | SMILES | IC50 [1] [µg/mL] | IC50 [2] [µg/mL] | IC50 [3] [µg/mL]
1 | Cc1cn(C2CCCC2)c(=O)[nH]c1=O | 98.8 (≈ 509 µM) | 138 (≈ 710 µM) | 85.2 (≈ 439 µM)
2 | O=c1[nH]c(=O)n(C2CCCC2)cc1F | 78.1 (≈ 394 µM) | 66 (≈ 333 µM) | 35.1 (≈ 177 µM)
3 | O=c1[nH]c(=O)n(C2CCCC2)cc1Cl | 81.3 (≈ 379 µM) | 82 (≈ 382 µM) | 103 (≈ 480 µM)
4 | O=c1[nH]c(=O)n(C2CCCC2)cc1Br | 97.2 (≈ 375 µM) | 37.1 (≈ 143 µM) | 50.3 (≈ 194 µM)
5 | O=c1[nH]c(=O)n(C2CCCC2)cc1I | 53.2 (≈ 174 µM) | 60.9 (≈ 199 µM) | 98.8 (≈ 323 µM)
6 | O=c1ccn(C2CCCC2)c(=O)[nH]1 | 108 (≈ 599 µM) | 80 (≈ 444 µM) | 66.3 (≈ 368 µM)
